# Experimental data: ChEMBL document CHEMBL4118229, “lH-Pyrazolo[3,4-b]quinolin-3-amine derivatives inhibit growth of colon cancer cells via apoptosis and sub G1 cell cycle arrest” (Bioorg Med Chem Lett, 2018)
# The source made the active and inactive calls. No cut-off for these calls is given here.
# Columns and labels:
# [1] = test system: HCT-15; test: Antiproliferative activity against human HCT15 cells by MTT assay; type: functional, cell-based
# [2] = test system: MDA-MB-231; test: Antiproliferative activity against human MDA-MB-231 cells by MTT assay; type: functional, cell-based
# [3] = test system: A2780; test: Antiproliferative activity against human A2780 cells by MTT assay; type: functional, cell-based
# [4] = test system: MCF7; test: Antiproliferative activity against human MCF7 cells by MTT assay; type: functional, cell-based
# [5] = test system: HCT-116; test: Antiproliferative activity against human HCT116 cells by MTT assay; type: functional, cell-based
# [6] = test system: LoVo; test: Antiproliferative activity against human LoVo cells by MTT assay; type: functional, cell-based
# [7] = test system: HT-29; test: Antiproliferative activity against human HT-29 cells by MTT assay; type: functional, cell-based
# [8] = test system: HEK293; test: Antiproliferative activity against human HEK293 cells by MTT assay; type: cell-based
# [9] = test system: LN-229; test: Antiproliferative activity against human LN229 cells by MTT assay; type: functional, cell-based
# [10] = test system: DU-145; test: Antiproliferative activity against human DU145 cells by MTT assay; type: functional, cell-based
# [11] = test system: PC-3; test: Antiproliferative activity against human PC3 cells by MTT assay; type: functional, cell-based
# [12] = test system: HCT-116; test: Cell cycle arrest in human HCT116 cells assessed as subG1 phase accumulation at 20 uM after 24 hrs by propidium iodide staining-based flow cytometric analysis (reference value: 3.81%); type: functional
# [13] = test system: HCT-116; test: Cell cycle arrest in human HCT116 cells assessed as G1 phase accumulation at 10 uM after 24 hrs by propidium iodide staining-based flow cytometric analysis (reference value: 78.7%); type: functional
# [14] = test system: HCT-116; test: Cell cycle arrest in human HCT116 cells assessed as G1 phase accumulation at 5 uM after 24 hrs by propidium iodide staining-based flow cytometric analysis (reference value: 78.7%); type: functional
# [15] = test system: HCT-15; test: Cytotoxicity against human HCT15 cells at 1 to 30 uM incubated for 72 hrs by inverted microscopy
# [16] = test system: HCT-116; test: Induction of apoptosis in human HCT116 cells assessed as viable cells at 30 uM after 24 hrs by Alexa Fluor 488 Annexin V/MitoTracker red staining-based flow cytometric analysis (reference value: 92.5%); type: functional; details: HCT-116, 24 h, read-out: Activity
# [17] = test system: HCT-116; test: Cell cycle arrest in human HCT116 cells assessed as subG1 phase accumulation at 5 uM after 24 hrs by propidium iodide staining-based flow cytometric analysis (reference value: 3.81%); type: functional
# [18] = test system: HCT-116; test: Cell cycle arrest in human HCT116 cells assessed as G2 phase accumulation at 20 uM after 24 hrs by propidium iodide staining-based flow cytometric analysis (reference value: 7.56%); type: functional
# [19] = test system: HCT-116; test: Induction of apoptosis in human HCT116 cells assessed as apoptotic cells at 30 uM after 24 hrs by Alexa Fluor 488 Annexin V/MitoTracker red staining-based flow cytometric analysis (reference value: 7.48%); type: functional
# [20] = test system: HCT-116; test: Cytotoxicity against human HCT116 cells assessed as cell confluence at 10 to 30 uM up to 72 hrs (reference value: 60%); type: functional
# [21] = test system: LoVo; test: Cytotoxicity against human LoVo cells at 1 to 30 uM incubated for 72 hrs by inverted microscopy
# [22] = test system: HCT-116; test: Induction of apoptosis in human HCT116 cells assessed as viable cells at 10 uM after 24 hrs by Alexa Fluor 488 Annexin V/MitoTracker red staining-based flow cytometric analysis (reference value: 92.5%); type: functional; details: HCT-116, 24 h, read-out: Activity
# [23] = test system: HEK293; test: Cytotoxicity against human HEK293 cells at 1 to 30 uM incubated for 72 hrs by inverted microscopy; details: hek293, 72 h
# [24] = test system: HCT-116; test: Cell cycle arrest in human HCT116 cells assessed as S phase accumulation at 5 uM after 24 hrs by propidium iodide staining-based flow cytometric analysis (reference value: 9.18%); type: functional
# [25] = test system: HCT-116; test: Inhibition of colony formation in human HCT116 cells assessed as decrease in reduction in mean colony formation rate at 5 to 20 uM; type: functional, cell-based
# How it was run: (§1)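 HCT116 colony formation assay with 5, 10 or 20 μM, or vehicle. Colony number, density and size recorded. Three independent repeats.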
# [26] = test system: HCT-116; test: Cell cycle arrest in human HCT116 cells assessed as S phase accumulation at 10 uM after 24 hrs by propidium iodide staining-based flow cytometric analysis (reference value: 9.18%); type: functional
# [27] = test system: HCT-116; test: Induction of apoptosis in human HCT116 cells assessed as nuclear condensation at 5 to 10 uM after 24 hrs by DAPI staining-based fluorescent microscopic analysis; type: functional, cell-based
# How it was run: (§2)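 HCT116 cells given 5 or 10 μM, or vehicle, for 24 or 48 h. Cells fixed and stained with DAPI. Condensed and fragmented nuclei assessed by fluorescence microscopy at 40X.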
# [28] = test system: HCT-116; test: Induction of apoptosis in human HCT116 cells assessed as apoptotic cells at 5 uM after 24 hrs by Alexa Fluor 488 Annexin V/MitoTracker red staining-based flow cytometric analysis (reference value: 7.48%); type: functional
# [29] = test system: HCT-116; test: Induction of apoptosis in human HCT116 cells assessed as viable cells at 5 uM after 24 hrs by Alexa Fluor 488 Annexin V/MitoTracker red staining-based flow cytometric analysis (reference value: 92.5%); type: functional; details: HCT-116, 24 h, read-out: Activity
# [30] = test system: HCT-116; test: Cell cycle arrest in human HCT116 cells assessed as sub G1 phase accumulation after 24 hrs by propidium iodide staining-based flow cytometric analysis; type: functional
# [31] = test system: HCT-116; test: Cell cycle arrest in human HCT116 cells assessed as S phase accumulation at 20 uM after 24 hrs by propidium iodide staining-based flow cytometric analysis (reference value: 9.18%); type: functional
# [32] = test system: HCT-116; test: Cell cycle arrest in human HCT116 cells assessed as subG1 phase accumulation at 10 uM after 24 hrs by propidium iodide staining-based flow cytometric analysis (reference value: 3.81%); type: functional
# [33] = test system: HCT-116; test: Inhibition of colony formation in human HCT116 cells assessed as decrease in colony size at 5 to 20 uM; type: functional, cell-based; how it was run: as §1
# [34] = test system: HCT-116; test: Cell cycle arrest in human HCT116 cells assessed as G1 phase accumulation at 20 uM after 24 hrs by propidium iodide staining-based flow cytometric analysis (reference value: 78.7%); type: functional
# [35] = test system: HCT-116; test: Cell cycle arrest in human HCT116 cells assessed as G2 phase accumulation at 5 uM after 24 hrs by propidium iodide staining-based flow cytometric analysis (reference value: 7.56%); type: functional
# [36] = test system: HCT-116; test: Induction of apoptosis in human HCT116 cells assessed as viable cells at 20 uM after 24 hrs by Alexa Fluor 488 Annexin V/MitoTracker red staining-based flow cytometric analysis (reference value: 92.5%); type: functional; details: HCT-116, 24 h, read-out: Activity
# [37] = test system: HCT-116; test: Cytotoxicity against human HCT116 cells assessed as reduction in cell confluence at 10 to 30 uM after 20 hrs; type: functional, cell-based
# [38] = test system: HCT-116; test: Induction of apoptosis in human HCT116 cells assessed as chromatin condensation at 5 to 10 uM after 48 hrs by DAPI staining-based fluorescent microscopic analysis; type: functional, cell-based; how it was run: as §2
# [39] = test system: HCT-116; test: Induction of apoptosis in human HCT116 cells assessed as nuclear fragmentation at 5 to 10 uM after 24 hrs by DAPI staining-based fluorescent microscopic analysis; type: functional, cell-based; how it was run: as §2
# [40] = test system: HCT-116; test: Induction of apoptosis in human HCT116 cells after 24 hrs by Alexa Fluor 488 Annexin V/MitoTracker red staining-based flow cytometric analysis; type: functional, cell-based
# [41] = test system: HCT-116; test: Induction of apoptosis in human HCT116 cells assessed as apoptotic cells at 10 uM after 24 hrs by Alexa Fluor 488 Annexin V/MitoTracker red staining-based flow cytometric analysis (reference value: 7.48%); type: functional
# [42] = test system: HCT-116; test: Cytotoxicity against human HCT116 cells at 1 to 30 uM incubated for 72 hrs by inverted microscopy
# [43] = test system: HCT-116; test: Induction of apoptosis in human HCT116 cells assessed as apoptotic cells at 20 uM after 24 hrs by Alexa Fluor 488 Annexin V/MitoTracker red staining-based flow cytometric analysis (reference value: 7.48%); type: functional
# [44] = test system: HCT-116; test: Cell cycle arrest in human HCT116 cells assessed as G2 phase accumulation at 10 uM after 24 hrs by propidium iodide staining-based flow cytometric analysis (reference value: 7.56%); type: functional
smiles,measurement,setting,value
Cc1ccc2[nH]c3nnc(N)c-3cc2c1,IC50,[1],> 100 µM
same,IC50,[2],> 100 µM
same,IC50,[3],98.3 µM
same,IC50,[4],> 100 µM
same,IC50,[5],> 100 µM
same,IC50,[6],89.6 µM
same,IC50,[7],32.9 µM
same,IC50,[8],> 100 µM
same,IC50,[9],61.2 µM
same,IC50,[10],> 100 µM
same,IC50,[11],> 100 µM
Cc1cc2cc3c(N)[nH]nc3nc2cc1C,IC50,[1],> 100 µM
same,IC50,[2],> 100 µM
same,IC50,[3],> 100 µM
same,IC50,[4],78.8 µM
same,IC50,[5],> 100 µM
same,IC50,[6],> 100 µM
same,IC50,[7],> 100 µM
same,IC50,[8],> 100 µM
same,IC50,[9],38.9 µM
same,IC50,[10],> 100 µM
same,IC50,[11],> 100 µM
Nc1[nH]nc2nc3ccccc3cc12,IC50,[1],58.6 µM
same,IC50,[2],> 100 µM
same,IC50,[3],83.9 µM
same,IC50,[4],81.5 µM
same,IC50,[5],67.7 µM
same,IC50,[6],88.6 µM
same,IC50,[7],95.7 µM
same,IC50,[8],> 100 µM
same,IC50,[9],7.8 µM
same,IC50,[10],> 100 µM
same,IC50,[11],> 100 µM
COc1ccc2cc3c(N)n[nH]c3nc2c1,IC50,[1],9.6 µM
same,IC50,[2],50.6 µM
same,IC50,[3],56.6 µM
same,Activity,[12],55.9%
same,Activity,[13],45.9%
same,Activity,[14],59.3%
same,Activity,[15],Active
same,viability at 30 µM,[16],46.7%
same,Activity,[17],22.4%
same,Activity,[18],0.6%
same,Activity,[19],53.3%
same,Activity,[20],<=20%
same,Activity,[21],Active
same,viability at 10 µM,[22],68.1%
same,Activity,[23],Non-Toxic
same,IC50,[4],59.2 µM
same,Activity,[24],14.5%
same,inhibition,[25],Active
same,Activity,[26],15.1%
same,Activity,[27],Active
same,IC50,[5],2.3 µM
same,Activity,[28],22.9%
same,viability at 5 µM,[29],77%
same,Activity,[30],Dose-dependent effect
same,Activity,[31],7.99%
same,Activity,[32],32%
same,inhibition,[33],Active
same,Activity,[34],33.5%
same,IC50,[6],10.2 µM
same,IC50,[7],3.9 µM
same,Activity,[35],1.37%
same,IC50,[8],45.8 µM
same,IC50,[9],7.8 µM
same,viability at 20 µM,[36],66%
same,IC50,[10],53.4 µM
same,Activity,[37],Active
same,Activity,[38],Active
same,IC50,[11],87.1 µM
same,Activity,[39],Active
same,Activity,[40],Dose-dependent effect
same,Activity,[41],31.8%
same,Activity,[42],Active
same,Activity,[43],34%
same,Activity,[44],5.3%
